Compounds with a hit are over-represented: about 2.8% of the library has one in this group of screens.
PGE2 EP2 inh – human EP2 receptor antagonists, primary screen, TR-FRET cAMP, C6 glioma cells | AID 1422, 2008 | inhibition, % at 25 µM | C6 glioma cells expressing human EP2; cells stimulated with saturating PGE2 | 260,000 tested, 0.52% active | Prostaglandin E2 receptor EP2 subtype (Homo sapiens), P43116;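 active = percent inhibition above 40 after rounding to a whole number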;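 note: rat C6 glioma host cells with rolipram phosphodiesterase inhibitor present; the protocol text gives 20 µM as final concentration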
EP2 modulator – EP2 receptor modulators, cAMP readout, primary screen, cell-based, HTRF cAMP, PGE2 stimulation. AID 940, 2007. 260,000 tested, 0.83% active. induction, % at 25 µM. Prostaglandin E2 receptor EP2 subtype (Homo sapiens), P43116. EP2-expressing cells, cAMP HTRF FRET, PGE2 co-stimulation;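 active = compounds whose cAMP rise, as percent of the full-agonist control response, exceeds 60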;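 note: rat C6 glioma line stably carrying human EP2 under a CMV promoter; the protocol text gives 20 µM as final concentration; 100% = response of wells given 1 µM PGE2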
NPY-Y2 PAM-ag – NPY-Y2 potentiators or agonists, primary screen, cell-based. activation, % at 3.6 µM. 220,000 tested, 0.45% active. cells expressing NPY-Y2, potentiator/agonist read-out; in the data active = activation above about 27%;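 note: cells stimulated with NPY near EC25 plus isoproterenol at EC100; 0% = vehicle plus submaximal agonist and 100% = vehicle plus saturating agonist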
NPY-Y2 antag – NPY-Y2 receptor antagonists, primary screen, cell-based; Neuropeptide Y receptor type 2 (Homo sapiens), P49146; NPY-Y2 expressing cells, antagonist mode; inhibition, % at 2.7 µM; 140,000 tested, 0.99% active; AID 793, 2007; in the data active = inhibition above about 17%;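 note: 0% = vehicle with agonist challenge and 100% = reference antagonist with challenge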
NPY-Y1 PAM-ag – NPY-Y1 receptor potentiators or agonists, primary screen, cell-based. Neuropeptide Y receptor type 1 (Homo sapiens), P25929. NPY-Y1 expressing cells, potentiator/agonist activation. activation, % at 3.6 µM. 220,000 tested, 0.37% active; in the data active = activation above about 33%, passing the limit was not always enough;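 note: cells stimulated with NPY at EC10 then isoproterenol at EC100; 0% = low agonist plus stimulus and 100% = saturating agonist plus stimulus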
Target sequence (P25929 whole entry, looked up): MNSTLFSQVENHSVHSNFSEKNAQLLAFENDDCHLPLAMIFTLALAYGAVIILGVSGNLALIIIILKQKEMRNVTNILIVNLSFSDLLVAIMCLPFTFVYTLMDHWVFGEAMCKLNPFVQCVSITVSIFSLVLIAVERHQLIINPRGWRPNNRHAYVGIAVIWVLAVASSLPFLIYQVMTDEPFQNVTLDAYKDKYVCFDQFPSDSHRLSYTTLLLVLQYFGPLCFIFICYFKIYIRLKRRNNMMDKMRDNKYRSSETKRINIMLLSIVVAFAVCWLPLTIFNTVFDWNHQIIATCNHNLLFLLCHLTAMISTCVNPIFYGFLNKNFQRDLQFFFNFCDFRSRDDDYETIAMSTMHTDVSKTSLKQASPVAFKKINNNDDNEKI
NPY-Y1 antag – NPY-Y1 receptor antagonists, primary screen, cell-based; AID 1040, 2008; 200,000 tested, 1% active; Neuropeptide Y receptor type 1 (Homo sapiens), P25929; HEK293-CNG Y1 cells, membrane potential fluorescence; NPY at EC95, then isoproterenol; inhibition, % at 3.6 µM;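 active = inhibition above the campaign mean inhibition of all tested compounds plus 3 SD, cut at about 20% in these data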;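 note: 0% = DMSO wells given NPY plus isoproterenol and 100% = isoproterenol alone without NPY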
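Test system – HEK293 Y1/CNG channel cell line · Also added – NPY agonist 25 nM, then isoproterenol 1 µM plus Ro 20-1724 25 µM · Compound dosing – one concentration, 3.6 µM, in 0.4% DMSO · Schedule – compound incubation 1 h at room temperature, readout 45 min post-stimulation · Technique – fluorescence, membrane potential probe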
* marks the source's active call; other numbers are inactive results; ! = not active in a repeat.

Cn1c(=O)sc2cc(S(=O)(=O)N3CCN(C4CCCCC4)C(=O)C3)ccc21 was read as PGE2 EP2 inh 5 and EP2 modulator -25.
For CCN(CC)CCn1c(NCc2nc3ccccc3n2Cc2ccccc2)nc2ccccc21 the results were PGE2 EP2 inh 5, EP2 modulator 36, NPY-Y2 PAM-ag -1, NPY-Y2 antag 19*, NPY-Y1 PAM-ag -46 and NPY-Y1 antag 22*.
For CC(NC(=O)c1cccs1)c1nc(-c2ccncc2)n[nH]1 (stereo not drawn) the results were PGE2 EP2 inh 7 and EP2 modulator 36.
Screening O=C1Nc2ccccc2/C1=N\N=C\C1=C(N2CCOCC2)C(=C\c2ccccc2)/CC1 returned PGE2 EP2 inh 12, EP2 modulator 16, NPY-Y2 PAM-ag 42*, NPY-Y2 antag -11, NPY-Y1 PAM-ag 46* and NPY-Y1 antag -20.
`Cc1csc(NC(=O)c2sc3nc(-c4cccs4)ccc3c2N)n1` gave PGE2 EP2 inh 64*, EP2 modulator -48, NPY-Y2 PAM-ag -15, NPY-Y2 antag 5, NPY-Y1 PAM-ag -25 and NPY-Y1 antag 5.
CCn1c2cc(C)oc2c2cnn(CC(=O)N3CCCC3)c(=O)c21 was read as EP2 modulator -17.
For CCn1c2cc(C)sc2c2cnn(CC(=O)N3CCCCC3)c(=O)c21 the results were EP2 modulator -23.
CC(=O)N1CN(C2CCCC2)Cc2c1sc1c2CCCC1 was read as PGE2 EP2 inh 7, EP2 modulator 8, NPY-Y2 PAM-ag -4, NPY-Y2 antag 18*, NPY-Y1 PAM-ag -18 and NPY-Y1 antag 24*.
COc1ccccc1CC(=O)N1CCC(n2nc(-c3ccoc3C)oc2=O)CC1 was read as PGE2 EP2 inh 13 and EP2 modulator -57.
Cc1sc2ncn3c(SCC(=O)Nc4ccccc4-c4ccccc4)nnc3c2c1C was read as PGE2 EP2 inh 17 and EP2 modulator 67*.
For O=C(Nc1ccc(Cl)cc1Cl)c1nc2ncccn2n1 the results were PGE2 EP2 inh 11 and EP2 modulator -37.
CCCC(c1nnnn1C(C)(C)C)N(Cc1ccccc1OC)Cc1cc2cc(C)ccc2[nH]c1=O (stereo not drawn) was read as PGE2 EP2 inh 10 and EP2 modulator 72*.
CCCCCCCCCn1c2c(c(=N)c3c1CCC3)CCC2 was read as PGE2 EP2 inh 9, EP2 modulator -4, NPY-Y2 PAM-ag -36, NPY-Y2 antag 37*, NPY-Y1 PAM-ag -132 and NPY-Y1 antag 90*.
CCN1CCN(C(=S)NCCCOC)CC1 was read as PGE2 EP2 inh 13 and EP2 modulator 7.
Screening Cc1ccc(C)c2[nH]c(=O)c(C(c3nnnn3Cc3ccccc3)N3CCCCCC3)cc12 (stereo not drawn) returned PGE2 EP2 inh 15 and EP2 modulator 75*.
C[C@@H](Cn1nnc2ccccc21)NC(=O)CCn1c(=O)oc2ccccc21 was read as PGE2 EP2 inh 11 and EP2 modulator -10.
Cc1cccc(OCC(=O)O/N=C(\N)Cc2ccc(Cl)cc2)c1 was read as PGE2 EP2 inh 10, EP2 modulator 9, NPY-Y2 PAM-ag -33, NPY-Y2 antag 23*, NPY-Y1 PAM-ag -29 and NPY-Y1 antag 16.
`O=S(=O)(NCc1ccc(F)cc1)c1ccc(S(=O)(=O)N2CCCC2)cc1` gave PGE2 EP2 inh 12 and EP2 modulator -44.
CCc1ccc(C(C(=O)NC(C)(C)CC)N(Cc2ccco2)C(=O)Cn2nnc3ccccc32)cc1 (stereo not drawn) was read as PGE2 EP2 inh 13, EP2 modulator 36, NPY-Y2 PAM-ag -150, NPY-Y2 antag 51*, NPY-Y1 PAM-ag -117 and NPY-Y1 antag 54*.
For Cc1ccc(S(=O)(=O)Oc2cc(S(=O)(=O)O)cc3cc(S(=O)(=O)O)cc(N)c23)cc1 the results were PGE2 EP2 inh 61* and EP2 modulator 32.
Screening CC(=O)OC1c2c(ccc3ccc(=O)oc23)OC(C)(C)C1OC(=O)CC(C)C (stereo not drawn) returned EP2 modulator 56, NPY-Y2 PAM-ag -17, NPY-Y2 antag 4, NPY-Y1 PAM-ag 3 and NPY-Y1 antag 7.
For CCCCNC(=O)N1CCc2ccccc2C1 the results were PGE2 EP2 inh 13, EP2 modulator 17, NPY-Y2 PAM-ag 9, NPY-Y2 antag 1, NPY-Y1 PAM-ag -6 and NPY-Y1 antag 5.
For CCOC(=O)C1(Cc2cccc(OC)c2)CCN(Cc2cccn2-c2nccs2)CC1 the results were PGE2 EP2 inh 6, EP2 modulator 21, NPY-Y2 PAM-ag -18, NPY-Y1 PAM-ag -6 and NPY-Y1 antag 19.
For CC1(C)Cc2nc(-c3ccccc3)nc(SCC(O)CO)c2CO1 (stereo not drawn) the results were PGE2 EP2 inh 0, EP2 modulator 4, NPY-Y2 PAM-ag 10 and NPY-Y1 PAM-ag -7.
`CCCNC(=O)CSc1nnc(-c2cccnc2)n1-c1ccccc1OC` gave PGE2 EP2 inh 7 and EP2 modulator -12.
Screening O=C(O)c1cc(/C=C/c2ccc(N3CCOCC3)c([N+](=O)[O-])c2)nc2ccccc12 returned PGE2 EP2 inh 5, EP2 modulator -6, NPY-Y2 PAM-ag 78* and NPY-Y1 PAM-ag 53*.
`COc1ccc2cc3c(N)nn(C(=O)Cc4ccccc4OC)c3nc2c1` gave PGE2 EP2 inh 13, EP2 modulator 0, NPY-Y2 PAM-ag -23, NPY-Y2 antag 2, NPY-Y1 PAM-ag -28 and NPY-Y1 antag -2.
Screening COc1ccc(N=c2ssnc2Cl)cc1 returned PGE2 EP2 inh 76*, EP2 modulator -72, NPY-Y2 PAM-ag -2, NPY-Y2 antag 4, NPY-Y1 PAM-ag 12 and NPY-Y1 antag 11.
COc1c(C)cccc1C(=O)NC(=S)Nc1cccc2nsnc12 was read as PGE2 EP2 inh 129*, EP2 modulator -80, NPY-Y2 PAM-ag -10, NPY-Y1 PAM-ag 11 and NPY-Y1 antag 4.
Cc1nc(O)c(Cc2c(O)nc(C)[nH]c2=O)c(=O)[nH]1 was read as PGE2 EP2 inh 4 and EP2 modulator -18.
Screening O=C(C1CCCO1)N1CCC(Cn2nc(-c3cccs3)ccc2=O)CC1 (stereo not drawn) returned EP2 modulator -16.
